Compounds with a hit are over-represented: about 1.6% of the library has one in this group of screens.
SR-BI uptake up: activators of SR-BI mediated DiI-HDL uptake, primary screen, ldlA[mSR-BI] CHO cells, DiI fluorescence | 320,000 compounds, 0.096% hits | activation, % at 12.5 µM | 3 h; 100 = double the neutral-control signal;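 active = mean replicate activation of at least 60% and every replicate at or above 60%; inconclusive = mean or all-replicate condition met, but not both; inactive = mean below 60% and not all replicates reaching 60%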;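 also: 0% = median plate neutral-control signal and 100% = twice that signal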
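Material: SR-BI-overexpressing, LDLR-lacking CHO cells | Dosing: Single compound concentration, delivered by pin transfer | Probe or stimulus: Labelled HDL, 10 µg/mL | Signal: Bottom-read cell fluorescence after medium removal, ex 550/em 595 nm | Schedule: 3 h, 37 °C | Evaluation: HDL uptake via cellular fluorescence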
A1 inh: caspase 3/7 activation in MEF A1-2A-BIM cells, primary screen, A1 inhibitor project, cell-based, luminescence, HTS. Caspase-Glo 3/7 luminescence, 3 h; percent of clofoctol response, vehicle zero. AID 2462, 2010. 330,000 compounds, 0.066% hits. caspase activation, % (no concentration beside the values);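 active = over half of replicate activation scores above 10%, or exactly half above 10 with the replicate mean above 10; inconclusive = replicate mean below 10 yet half the replicates above 10; inactive = over half of replicates below 10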
Vif imaging: HIV Vif self-association inhibitors, primary screen, imaging, HEK293T, single point; inhibition, % at 7.49 µM; HEK293T cells, Vif self-association by quenched fluorescence, 24 h; 340,000 compounds, 0.35% hits; in the data active = inhibition above about 50%, passing the limit was not always enough; inconclusive = no clear call, values can overlap the other calls; inactive = below about 31%
SR-BI HDL uptake: inhibitors of SR-BI mediated HDL lipid uptake, primary screen, ldlA[mSR-BI] cells, fluorescence, single point. ldlA[mSR-BI] CHO cells, DiI-HDL uptake fluorescence, 3 h. Scavenger receptor class B member 1 (Mus musculus), Q61009. 320,000 compounds, 0.96% hits. inhibition, % at 12.5 µM. AID 488896, 2010;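 active = mean replicate inhibition of at least 70% and a set share of replicates each scoring 70 or more; inconclusive = meets just one of the two criteria; inactive = fails both criteria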;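 also: 0% = median of neutral control wells and 100% = median of positive control wells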
Target sequence (Q61009 whole entry, looked up): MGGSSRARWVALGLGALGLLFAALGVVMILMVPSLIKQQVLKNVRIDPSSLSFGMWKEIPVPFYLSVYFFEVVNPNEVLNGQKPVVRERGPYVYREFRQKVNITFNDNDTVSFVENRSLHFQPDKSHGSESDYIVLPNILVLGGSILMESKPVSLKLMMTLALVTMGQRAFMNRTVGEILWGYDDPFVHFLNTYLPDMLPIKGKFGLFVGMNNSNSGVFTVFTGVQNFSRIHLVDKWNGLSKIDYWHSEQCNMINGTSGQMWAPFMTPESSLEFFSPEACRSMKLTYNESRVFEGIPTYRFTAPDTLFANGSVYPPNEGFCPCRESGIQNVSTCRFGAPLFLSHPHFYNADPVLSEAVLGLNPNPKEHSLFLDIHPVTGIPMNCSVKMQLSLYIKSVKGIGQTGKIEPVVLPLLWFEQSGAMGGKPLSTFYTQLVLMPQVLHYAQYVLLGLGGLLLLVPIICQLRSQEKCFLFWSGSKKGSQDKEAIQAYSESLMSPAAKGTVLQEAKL
H9c2 TAG inh: inhibitors of triacylglycerol accumulation, primary screen, cell-based, uHTS, fluorescence, H9c2. inhibition, % at 12.5 µM. 230,000 compounds, 0.66% hits. H9c2 cells, Nile Red lipid (TAG) fluorescence; cells loaded with 200 µM oleic acid;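 active = pattern-corrected inhibition of lipid staining of at least 50% with the nuclear-stain viability signal not falling by more than 50%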;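 also: 0% = DMSO wells and 100% = triacsin C control wells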
Active calls of the source: *; ? = inconclusive; nt = no result given; ! = not active in a repeat.

SMILES	SR-BI uptake up	A1 inh	Vif imaging	SR-BI HDL uptake	H9c2 TAG inh
CN(Cc1ccon1)C(=O)C1CCN(C2CCN(CCCc3ccccc3)CC2)CC1	3	0	15	-3	-14
O=C(O)COc1ccc(/C=N/NC(=O)c2ccc(-c3csc(Nc4ccc(Cl)cc4)n3)cc2)cc1	-74	nt	-11	74*	21
Nc1ccccc1SCC(=O)Nc1ccc(N2CCOCC2)cc1	-46	1	57*	46	10
Cc1cc(C)cc(NC(=O)CCc2nc3sc4c(c3c(=O)[nH]2)CCCC4)c1	29	-1	151*	-29	21
COc1ccc(/C=C2\Sc3ccc(C(=O)NC4CC4)cc3N(C)C2=O)cc1OC	-76	0	-9	76*	nt
CCOc1ccc(OCC(=O)Nc2cccc(S(=O)(=O)NC3=NCCC3)c2)cc1	6	nt	-2	-6	5
COc1ccc(-c2nc(NC(=O)c3[nH]c(C)c(C(C)=O)c3C)sc2C)cc1	-76	1	-1	76*	27
CCN(CC)C(=O)Cn1c(=O)c2ccccc2n2c(=S)sc(-c3cccc(C)c3)c12	-43	0	-1	43	nt
CC1=C(/C=C/C(C)=C/C=C/C(C)=C/C(=O)Nc2ccc(O)cc2)C(C)(C)CCC1	-98	0	50*!	98*	92
CC(C)c1ccc(-c2nc(N3CCCCCC3)nc3n[nH]c(N)c23)cc1	-90	0	1	90*	4
O=C(COC(=O)c1ccc2c(c1)C(=O)N(c1cccc3ncccc13)C2=O)c1ccc(Cl)cc1	-12	0	2	12	nt
CCN(CC)c1ccc(NC(=O)c2ccc3c(c2)c(C)c(C)n3C)cc1	-90	0	-14	90*	30
O=C(Nc1ccc2[nH]c(=O)[nH]c2c1)c1ccc([N+](=O)[O-])o1	19	-1	1	-19	53*
COc1cc(OC)c(C(=O)Nc2cccnc2)cc1OC	-17	0	-1	17	-3
Cc1ccccc1OCCC(=O)OCC(=O)Nc1c(C)nn(-c2ccccc2)c1C	19	0	2	-19	14
C=C1C(=O)O[C@H]2[C@H]1[C@H](OC(=O)/C(C)=C\C)C[C@]1(CO1)[C@@H]1[C@H](OC(C)=O)C=C(C)[C@]21O	8	nt	8	-8	3
Cc1ccc(-c2cc(C(=O)N/N=C/c3c(C)nn(-c4ccccc4)c3C)[nH]n2)cc1	-78	nt	?	78*	69*
CC1CC[C@@]2(OC1)O[C@H]1CC3[C@@H]4C[C@@H](O)[C@@]5(O)C[C@@H](O)[C@H](O)C[C@]5(C)[C@H]4CC[C@]3(C)[C@H]1[C@@H]2C (some centres not stated)	69*	1	-2	-69	nt
COc1ccccc1C(=O)COC(=O)c1ccccc1O	20	0	-5	-20	1
O=C(NCCCN1CCOCC1)c1ccc2nc(Cc3ccccc3F)oc2c1	1	-1	1	-1	7
O=C(c1[nH]c(C(F)(F)F)nc1-c1ccccc1)N1CCOCC1	nt	nt	-5	nt	nt
CN(c1ccc(C(=O)N2CCCCCC2)cc1)S(=O)(=O)c1ccc(Cl)cc1	-71	0	-20	71*	-17
CCOc1cc(C(=O)N/N=C\c2cn(CC)nc2C)cc(OCC)c1OCC	-81	1	-6	81*	nt
COc1cc(NC2CCCCC2O)c2nc(-c3ccc(Cl)cc3)ccc2c1 (configuration not stated)	-80	2	?	80*	nt
Cc1nc2ccc(Cl)cc2c(-c2ccccc2)c1C(=O)N(C)C	6	1	0	-6	nt
SMILES	SR-BI uptake up	A1 inh	Vif imaging	SR-BI HDL uptake	H9c2 TAG inh
O=c1[nH]cnc2c1ncn2[C@@H]1O[C@H](COS(=O)(=O)O)[C@@H](O)[C@H]1O	-1	1	7	1	-16
Cc1cc(C)c2sc(N(CCCN(C)C)C(=O)c3ccc(S(=O)(=O)N4CCc5ccccc5C4)cc3)nc2c1	-20	0	-11	20	54*
O=C1C(NS(=O)(=O)c2ccccc2)=C(N2CCN(c3ccc(F)cc3)CC2)C(=O)c2ccccc21	-87	0	-4	87*	28
COc1ccc(S(=O)(=O)N2CCCOC2CNC(=O)C(=O)NCCCn2ccnc2)cc1OC (configuration not stated)	71*	-1	9	-71	10
COCCOC(=O)c1c(NC(=O)COC(=O)Cc2cccc(OC)c2)sc(C(N)=O)c1C	-19	0	2	19	-1
CC(=O)c1sc2nc(-c3cccs3)ccc2c1N	-20	0	28	20	-8
Cc1ccc(Oc2c(CO)c(-c3ccccc3)nn2C)cc1	10	0	-3	-10	-37
O=C(CNC(=O)c1ccc(Cl)cc1Cl)Nc1ccc(F)cc1	nt	1	-9	nt	-5
Cc1ccc(S(=O)(=O)NCC(c2cccnc2)N2CCN(Cc3ccccc3)CC2)cc1 (configuration not stated)	11	0	-3	-11	-5
Cc1ccc(S(=O)(=O)N2CCC(C(=O)N3CC(C)OC(C)C3)CC2)cc1 (configuration not stated)	11	1	4	-11	4
COc1ccc(Nc2nc(-c3ccncc3)nc3ccccc23)cc1	-80	-1	-2	80*	nt
O=C(NC1CCC(O)CC1)c1cc(-c2ccc(Cl)cc2)nc2ccccc12 (configuration not stated)	-77	-1	5	77*	10
C[C@@H](CO)NC(=O)c1nc[nH]c1C(=O)N[C@H](C)c1ccccc1	nt	nt	0	nt	-31
CC(C)c1ccc(/C=C/C(=O)Nc2nncs2)cc1	nt	-6	0	nt	-5
Cc1cc(C)c2sc(N(CCCN(C)C)C(=O)c3ccc(S(=O)(=O)N4CCCc5ccccc54)cc3)nc2c1	-12	0	-7	12	56*
C[C@H]1CN([C@@H](C)CO)C(=O)Cc2cc(NC(=O)CCC(F)(F)F)ccc2O[C@H]1CN(C)Cc1ccc(-c2ccccc2)cc1	154*	0	-7	-154	22
COc1ccccc1N1CCN(C(=O)C2CC2)CC1	nt	0	5	nt	-15
C/C(=N/NC(N)=S)c1cc2ccc(O)cc2oc1=O	-84	-1	0	84*	-11
COc1ccc(Br)cc1/C=N/NC(=O)CNC(=O)/C=C/c1ccccc1	-63	-1	-9	63	33
Cc1cccn2c(CN(C)CCC3CCCCO3)c(C(=O)N3CCCCC3)nc12 (configuration not stated)	21	0	0	-21	8
NC(=S)N/N=C/c1c(O)ccc2ccccc12	nt	0	3	nt	-20
CCN(CC)S(=O)(=O)c1ccc(Cl)c(C(=O)Nc2cc(C)nn2-c2ccccc2C(F)(F)F)c1	nt	1	nt	nt	nt
